# Measured values taken from ChEMBL document CHEMBL4840303, “Design, synthesis, biological evaluation and pharmacophore model analysis of novel tetrahydropyrrolo[3,4-c]pyrazol derivatives as potential TRKs inhibitors” (Eur J Med Chem, 2021).
# Legend:
# KM12 [1] = test: Cell cycle arrest in human KM12 cells assessed as accumulation of cells at G2 phase at 62.5 nM measured after 48 hrs by AnnexinV-FITC/PI staining based flowcytometry method relative to control; format: functional
# [2] = target: Receptor-type tyrosine-protein kinase FLT3 (Homo sapiens) (UniProt P36888); test: Inhibition of recombinant His-tagged human FLT3 expressed in baculovirus expression system at 1 uM measured by select screen assay relative to control
# Outline: (§1)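 Single-concentration profiling at 1.0 µM in a 28-kinase SelectScreen panel; percent inhibition reported.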
# KM12 [3] = test: Induction of apoptosis in human KM12 cells assessed as necrotic cells at 125 nM measured after 48 hrs by AnnexinV-FITC/PI staining based flowcytometry assay relative to control; format: functional
# Outline: (§2)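 They were detached with trypsin, washed twice in PBS, and 10^5 cells were suspended in Annexin V binding buffer. Cells were stained with FITC-Annexin V and PI for 10 min at room temperature in the dark, diluted with PBS and analysed by flow cytometry.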
# CYP1A2 = CYP1A2 (Homo sapiens, UniProt P05177); test: Inhibition of CYP1A2 in human liver microsomes at 10 uM preincubated for 10 mins followed by addition of NADPH and measured after 15 mins by LC-MS/MS analysis; format: ADME; settings: time 25 min
# Outline: (§3)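 Pooled human liver microsomes (0.253 mg/mL) with test compound at 10 µM and probe substrates: phenacetin (CYP1A2), diclofenac (CYP2C9), S-mephenytoin (CYP2C19), dextromethorphan (CYP2D6), midazolam (CYP3A4). 10 min preincubation at 37 °C, NADPH-regenerating system added, 15 min at 37 °C. Stopped with cold acetonitrile containing tolbutamide/labetalol internal standards, centrifuged, supernatant read by LC-MS/MS; % inhibition.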
# [4] = Half life in Sprague dawley rat at 3 mg/kg, po; format: ADME, organism-based; settings: in vivo
# Outline: (§4)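 Blood was collected into heparin tubes at specified time points and centrifuged at once (4 °C, 4000 rpm, 20 min). Plasma levels were quantified by LC-MS/MS. Parameters came from noncompartmental analysis.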
# [5] = target: Serine/threonine-protein kinase PAK 1 (Homo sapiens) (UniProt Q13153); test: Inhibition of recombinant GST-tagged human full length PAK1 expressed in baculovirus expression system at 1 uM measured by select screen assay relative to control; outline: as §1
# [6] = target: Serine/threonine-protein kinase PAK 4 (Homo sapiens) (UniProt O96013); test: Inhibition of recombinant GST-tagged human PAK4 (295 to 591 residues) expressed in baculovirus expression system at 1 uM measured by select screen assay relative to control; outline: as §1
# [7] = target: Aurora kinase A (Homo sapiens) (UniProt O14965); test: Inhibition of recombinant His-tagged full length human Aurora A expressed in baculovirus expression system at 1 uM measured by select screen assay relative to control; outline: as §1
# [8] = target: Tyrosine-protein kinase JAK2 (Homo sapiens) (UniProt O60674); test: Inhibition of recombinant GST-tagged human JAK2 expressed in baculovirus expression system at 1 uM measured by select screen assay relative to control; outline: as §1
# CYP2C19 = CYP2C19 (Homo sapiens, UniProt P33261); test: Inhibition of CYP2C19 in human liver microsomes at 10 uM preincubated for 10 mins followed by addition of NADPH and measured after 15 mins by LC-MS/MS analysis; format: ADME; settings: time 25 min; outline: as §3
# [9] = Clearance in human microsomes assessed as half life at 100 uM measured after 60 mins by LC-MS/MS analysis; format: ADME, Liver, Microsome
# Outline: (§5)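 Pooled human liver microsomes were diluted to 0.59 mg/mL (working solution) in 100 mM potassium phosphate buffer and pre-warmed at 37 °C. Compound was added from a 100 µM working solution, with NADPH cofactor prepared in 10 mM MgCl2. Incubation ran at 37 °C for 60 min. Aliquots were quenched at 5, 15, 30, 45 and 60 min. A control without NADPH was run in buffer. Samples were analysed by LC-MS/MS.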
# [10] = target: BDNF/NT-3 growth factors receptor (Homo sapiens, UniProt Q16620); test: Inhibition of recombinant His-tagged human TRKB expressed in baculovirus expression system at 1 uM measured by select screen assay relative to control; outline: as §1
# KM12 [11] = test: Induction of apoptosis in human KM12 cells assessed as necrotic cells at 250 nM measured after 48 hrs by AnnexinV-FITC/PI staining based flowcytometry assay relative to control; format: functional
# Outline: (§6)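 10^5 cells in Annexin V binding buffer stained with FITC-Annexin V and PI for 10 min at room temperature in the dark, diluted with PBS and analysed by flow cytometry (FITC 494/518 nm, PI 535/617 nm).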
# KM12 [12] = test: Cell cycle arrest in human KM12 cells assessed as accumulation of cells at S phase at 62.5 nM measured after 48 hrs by AnnexinV-FITC/PI staining based flowcytometry method relative to control; format: functional
# KM12 [13] = test: Induction of apoptosis in human KM12 cells assessed as necrotic cells at 62.5 nM measured after 48 hrs by AnnexinV-FITC/PI staining based flowcytometry assay relative to control; format: functional; outline: as §6
# [14] = Clearance in human liver assessed as half life at 100 uM measured after 60 mins by LC-MS/MS analysis; format: ADME, Microsome; settings: microsomes, 1 h; outline: as §5
# [15] = target: NT-3 growth factor receptor (Homo sapiens, UniProt Q16288); test: Inhibition of N-terminal GST-tagged human TRKC (456 to 825 residues) expressed in Sf21 using TK as substrate in presence of ATP measured after 40 mins by HTRF assay
# KM12 [16] = test: Induction of apoptosis in human KM12 cells assessed as early apoptotic cells at 500 nM measured after 48 hrs by AnnexinV-FITC/PI staining based flowcytometry assay relative to control; format: functional; outline: as §2
# KM12 [17] = test: Induction of apoptosis in human KM12 cells assessed as late apoptotic cells at 500 nM measured after 48 hrs by AnnexinV-FITC/PI staining based flowcytometry assay relative to control; format: functional; outline: as §2
# KM12 [18] = test: Induction of apoptosis in human KM12 cells assessed as late apoptotic cells at 62.5 nM measured after 48 hrs by AnnexinV-FITC/PI staining based flowcytometry assay relative to control; format: functional; outline: as §2
# [19] = Stability in human plasma assessed as half life incubated for 0 mins by LC-MS/MS analysis; format: ADME, cell-free
# Outline: (§7)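 Pooled frozen human plasma thawed at 37 °C, centrifuged to remove clots, pH adjusted to 7.4 if required. Spiked to 2 µM final (from 100 µM dosing solution), in duplicate, incubated at 37 °C in a water bath. Sampled at 0, 10, 30, 60 and 120 min, quenched with acetonitrile stop solution containing internal standards, centrifuged, and supernatant analysed by LC-MS/MS for percent remaining.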
# [20] = AUC (last) in Sprague dawley rat at 3 mg/kg, po; format: ADME, organism-based; design: time 0 - last, route oral, dose 3 mg/kg; settings: in vivo; outline: as §4
# KM12 [21] = test: Cell cycle arrest in human KM12 cells assessed as accumulation of cells at G2 phase at 500 nM measured after 48 hrs by AnnexinV-FITC/PI staining based flowcytometry method relative to control; format: functional
# [22] = AUC (0 to infinity) in Sprague dawley rat at 3 mg/kg, po; format: ADME, organism-based; design: time infinity, route oral, dose 3 mg/kg; settings: in vivo; outline: as §4
# KM12 [23] = test: Induction of apoptosis in human KM12 cells assessed as early apoptotic cells at 1000 nM measured after 48 hrs by AnnexinV-FITC/PI staining based flowcytometry assay relative to control; format: functional; outline: as §2
# [24] = Stability in human plasma assessed as compound remaining incubated for 0 mins by LC-MS/MS analysis; format: ADME, cell-free; settings: read-out: Stability; outline: as §7
# Tyrosine-protein kinase JAK2 (Homo sapiens), sequence (O60674 whole entry): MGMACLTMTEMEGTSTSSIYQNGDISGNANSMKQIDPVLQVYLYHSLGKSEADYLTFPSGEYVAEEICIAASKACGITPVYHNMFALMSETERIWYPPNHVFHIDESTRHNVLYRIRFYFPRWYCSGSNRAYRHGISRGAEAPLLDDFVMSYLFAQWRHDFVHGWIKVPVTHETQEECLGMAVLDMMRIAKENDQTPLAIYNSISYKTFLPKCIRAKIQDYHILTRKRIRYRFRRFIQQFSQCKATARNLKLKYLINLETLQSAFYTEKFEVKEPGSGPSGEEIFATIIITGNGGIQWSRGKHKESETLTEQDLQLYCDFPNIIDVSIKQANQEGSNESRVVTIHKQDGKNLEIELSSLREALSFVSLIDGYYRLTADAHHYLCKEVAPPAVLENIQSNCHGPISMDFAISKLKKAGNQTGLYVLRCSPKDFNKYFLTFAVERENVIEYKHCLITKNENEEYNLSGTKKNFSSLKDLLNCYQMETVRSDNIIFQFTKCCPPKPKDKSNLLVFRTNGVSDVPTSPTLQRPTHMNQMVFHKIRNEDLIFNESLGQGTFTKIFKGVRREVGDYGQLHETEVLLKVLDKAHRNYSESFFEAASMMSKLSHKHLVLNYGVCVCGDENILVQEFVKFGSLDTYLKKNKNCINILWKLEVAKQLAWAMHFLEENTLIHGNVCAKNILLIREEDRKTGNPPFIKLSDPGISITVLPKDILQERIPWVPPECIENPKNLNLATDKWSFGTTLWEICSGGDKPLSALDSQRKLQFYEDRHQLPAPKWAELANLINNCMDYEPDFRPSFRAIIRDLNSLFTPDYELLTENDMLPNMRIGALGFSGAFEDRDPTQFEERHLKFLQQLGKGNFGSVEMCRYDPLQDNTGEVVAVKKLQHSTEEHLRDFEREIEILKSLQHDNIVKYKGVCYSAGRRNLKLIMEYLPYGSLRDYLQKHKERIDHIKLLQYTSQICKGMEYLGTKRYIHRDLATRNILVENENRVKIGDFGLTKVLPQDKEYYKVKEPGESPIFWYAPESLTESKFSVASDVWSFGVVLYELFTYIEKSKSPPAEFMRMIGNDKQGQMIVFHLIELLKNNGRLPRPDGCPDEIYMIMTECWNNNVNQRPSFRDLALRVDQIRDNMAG
# Serine/threonine-protein kinase PAK 4 (Homo sapiens), sequence (O96013 whole entry, looked up, the tested form may be a part): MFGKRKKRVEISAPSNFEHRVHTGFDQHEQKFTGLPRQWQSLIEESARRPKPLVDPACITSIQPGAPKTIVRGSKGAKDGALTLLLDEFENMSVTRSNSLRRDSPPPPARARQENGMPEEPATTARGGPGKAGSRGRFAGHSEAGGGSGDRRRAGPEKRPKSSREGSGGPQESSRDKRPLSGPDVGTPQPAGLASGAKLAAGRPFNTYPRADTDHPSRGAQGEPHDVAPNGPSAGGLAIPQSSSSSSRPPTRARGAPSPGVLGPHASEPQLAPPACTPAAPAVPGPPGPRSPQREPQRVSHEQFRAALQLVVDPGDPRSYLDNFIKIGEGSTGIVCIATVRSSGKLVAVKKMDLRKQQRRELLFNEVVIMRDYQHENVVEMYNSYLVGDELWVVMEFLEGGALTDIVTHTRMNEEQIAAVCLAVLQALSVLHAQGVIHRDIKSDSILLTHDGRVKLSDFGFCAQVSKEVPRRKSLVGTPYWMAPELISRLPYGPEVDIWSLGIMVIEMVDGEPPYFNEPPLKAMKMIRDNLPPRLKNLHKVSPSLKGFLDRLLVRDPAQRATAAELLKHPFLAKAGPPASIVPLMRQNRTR
# Serine/threonine-protein kinase PAK 1 (Homo sapiens), sequence (Q13153 whole entry, the tested form may be a part): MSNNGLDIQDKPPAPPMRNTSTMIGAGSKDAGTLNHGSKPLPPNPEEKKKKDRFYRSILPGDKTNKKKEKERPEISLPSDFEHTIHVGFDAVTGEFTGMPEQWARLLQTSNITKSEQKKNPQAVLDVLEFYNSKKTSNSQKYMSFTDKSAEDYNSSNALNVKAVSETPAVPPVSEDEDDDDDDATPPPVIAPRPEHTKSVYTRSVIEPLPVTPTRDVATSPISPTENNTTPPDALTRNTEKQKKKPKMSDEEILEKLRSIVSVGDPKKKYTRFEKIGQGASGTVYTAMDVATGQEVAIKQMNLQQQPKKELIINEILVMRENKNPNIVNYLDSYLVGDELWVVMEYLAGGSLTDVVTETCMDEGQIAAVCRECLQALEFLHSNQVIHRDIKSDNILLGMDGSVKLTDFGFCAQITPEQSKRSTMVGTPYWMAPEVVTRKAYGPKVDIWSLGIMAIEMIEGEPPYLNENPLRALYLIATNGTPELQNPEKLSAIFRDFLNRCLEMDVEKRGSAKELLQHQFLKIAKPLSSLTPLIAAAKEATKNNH
# BDNF/NT-3 growth factors receptor, sequence (Q16620 32-822 limits assumed): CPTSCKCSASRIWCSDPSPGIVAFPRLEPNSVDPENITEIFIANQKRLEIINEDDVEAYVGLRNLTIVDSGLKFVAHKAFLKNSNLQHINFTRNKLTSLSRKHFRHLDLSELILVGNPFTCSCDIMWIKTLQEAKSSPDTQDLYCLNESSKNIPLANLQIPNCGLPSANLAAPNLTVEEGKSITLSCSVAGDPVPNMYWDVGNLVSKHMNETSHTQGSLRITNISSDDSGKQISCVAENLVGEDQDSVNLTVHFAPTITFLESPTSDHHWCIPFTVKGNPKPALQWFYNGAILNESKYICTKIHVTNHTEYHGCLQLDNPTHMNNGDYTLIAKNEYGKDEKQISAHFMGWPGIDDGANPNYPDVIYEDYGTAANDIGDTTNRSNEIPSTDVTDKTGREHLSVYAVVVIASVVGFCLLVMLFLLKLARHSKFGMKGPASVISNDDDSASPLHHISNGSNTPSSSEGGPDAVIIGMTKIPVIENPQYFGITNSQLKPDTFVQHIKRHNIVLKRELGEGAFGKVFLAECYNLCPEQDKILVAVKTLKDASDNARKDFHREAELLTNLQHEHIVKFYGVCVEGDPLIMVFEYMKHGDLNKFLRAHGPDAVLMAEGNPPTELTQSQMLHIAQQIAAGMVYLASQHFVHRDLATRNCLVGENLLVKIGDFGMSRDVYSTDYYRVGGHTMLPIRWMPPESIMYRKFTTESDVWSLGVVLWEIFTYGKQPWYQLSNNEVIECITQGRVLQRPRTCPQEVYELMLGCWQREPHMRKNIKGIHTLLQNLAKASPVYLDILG
# NT-3 growth factor receptor, sequence (Q16288 whole entry, the tested form may be a part): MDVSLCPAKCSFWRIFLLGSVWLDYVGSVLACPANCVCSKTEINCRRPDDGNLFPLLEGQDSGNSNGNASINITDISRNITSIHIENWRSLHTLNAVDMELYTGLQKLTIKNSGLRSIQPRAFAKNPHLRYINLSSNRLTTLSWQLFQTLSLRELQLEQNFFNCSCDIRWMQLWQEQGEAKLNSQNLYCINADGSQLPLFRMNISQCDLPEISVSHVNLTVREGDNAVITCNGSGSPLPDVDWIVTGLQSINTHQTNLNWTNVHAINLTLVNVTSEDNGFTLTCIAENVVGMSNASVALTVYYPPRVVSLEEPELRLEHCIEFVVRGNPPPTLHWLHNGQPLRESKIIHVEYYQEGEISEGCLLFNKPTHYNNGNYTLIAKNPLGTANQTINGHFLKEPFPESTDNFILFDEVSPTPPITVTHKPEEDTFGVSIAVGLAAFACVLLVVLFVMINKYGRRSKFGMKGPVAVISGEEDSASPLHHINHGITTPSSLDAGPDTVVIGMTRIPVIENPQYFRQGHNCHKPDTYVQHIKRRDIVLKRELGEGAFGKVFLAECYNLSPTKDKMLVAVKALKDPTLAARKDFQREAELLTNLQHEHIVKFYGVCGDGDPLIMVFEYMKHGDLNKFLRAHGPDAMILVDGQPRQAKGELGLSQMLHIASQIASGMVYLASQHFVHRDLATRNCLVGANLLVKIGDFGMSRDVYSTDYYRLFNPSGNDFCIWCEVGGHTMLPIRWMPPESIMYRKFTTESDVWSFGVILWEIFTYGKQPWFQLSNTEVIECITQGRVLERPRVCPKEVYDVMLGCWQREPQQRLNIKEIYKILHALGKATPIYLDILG
# Aurora kinase A (Homo sapiens), sequence (O14965 whole entry): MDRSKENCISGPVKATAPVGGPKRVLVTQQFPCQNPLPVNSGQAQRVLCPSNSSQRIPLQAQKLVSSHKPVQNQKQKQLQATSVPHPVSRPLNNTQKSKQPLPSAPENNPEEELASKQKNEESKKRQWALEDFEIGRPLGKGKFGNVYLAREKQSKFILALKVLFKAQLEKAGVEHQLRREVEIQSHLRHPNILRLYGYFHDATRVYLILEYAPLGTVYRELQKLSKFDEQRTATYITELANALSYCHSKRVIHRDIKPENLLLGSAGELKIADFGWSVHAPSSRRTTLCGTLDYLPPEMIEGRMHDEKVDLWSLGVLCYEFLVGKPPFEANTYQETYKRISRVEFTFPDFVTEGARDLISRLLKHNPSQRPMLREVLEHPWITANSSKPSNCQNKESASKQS
# CYP2C19, sequence (P33261 whole entry): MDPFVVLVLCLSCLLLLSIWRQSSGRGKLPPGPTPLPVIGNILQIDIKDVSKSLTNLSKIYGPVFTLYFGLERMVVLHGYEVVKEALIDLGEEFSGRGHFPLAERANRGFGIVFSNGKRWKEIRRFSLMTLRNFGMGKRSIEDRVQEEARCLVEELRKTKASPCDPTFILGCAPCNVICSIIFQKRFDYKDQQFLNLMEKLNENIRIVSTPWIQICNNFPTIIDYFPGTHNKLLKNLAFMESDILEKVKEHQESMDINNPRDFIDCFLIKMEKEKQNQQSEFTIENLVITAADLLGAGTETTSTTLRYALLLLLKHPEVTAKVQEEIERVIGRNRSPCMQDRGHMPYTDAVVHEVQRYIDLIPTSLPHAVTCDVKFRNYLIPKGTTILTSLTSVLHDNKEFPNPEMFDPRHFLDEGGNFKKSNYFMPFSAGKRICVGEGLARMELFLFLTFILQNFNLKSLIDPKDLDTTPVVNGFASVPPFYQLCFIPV
smiles,measurement,setting,value
CN1CCN(c2ccc(C(=O)Nc3n[nH]c4c3CN(Cc3cc(F)cc(F)c3)C4(C)C)cc2)CC1,Activity,KM12 [1],15.8%
same,inhibition,[2],31%
same,Activity,KM12 [3],0.07%
same,"inhibition at 0.25 h, 10 µM",CYP1A2,12.9%
same,half-life,[4],1.89 h
same,inhibition,[5],3%
same,inhibition,[6],4%
same,inhibition,[7],11%
same,inhibition,[8],76%
same,"inhibition at 0.25 h, 10 µM",CYP2C19,11.5%
same,microsomal CLint at 100 µM,[9],46.8 µL/min/mg
same,inhibition,[10],100%
same,Activity,KM12 [11],0.04%
same,Activity,KM12 [12],35.6%
same,Activity,KM12 [13],0.03%
same,CLH,[14],42.1 µL/min/mg
same,IC50,[15],11 nM
same,Activity,KM12 [16],35.84%
same,Activity,KM12 [17],39.1%
same,Activity,KM12 [18],9.89%
same,half-life,[19],> 4.82 h
same,AUC(0-t),[20],2700 ng·h/mL
same,Activity,KM12 [21],8.75%
same,AUC(0-inf),[22],2890 ng·h/mL
same,Activity,KM12 [23],36.3%
same,remaining at 0 h,[24],100%
